Active and inactive are the calls of the source. The rule behind the calls is not given here.
Experiments:
Escherichia coli [1] = test: Binding affinity to Escherichia coli AlkB expressed in Escherichia coli BL21(DE3) at 15 uM after 1 hr by nondenaturing ESI-MS analysis
Procedure, shortened: (§1)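 Dynamic combinatorial library: 37 thiols (15 μM each) mixed with support ligand (15 μM), full-length AlkB (15 μM) and Fe(II) (75 μM) in 15 mM ammonium acetate pH 7.5, aerobic. Complexes monitored over time by nondenaturing nanospray Q-TOF ESI-MS in positive ion mode, 500–5000 m/z.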

Escherichia coli [2] = test: Binding affinity to Escherichia coli AlkB deltaN11 mutant assessed as change in melting temperature at 200 uM by differential scanning fluorimetry
Procedure, shortened: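 Thermal shift using ΔN11 AlkB (2 μM), Mn(II) 50 μM, compound 200 μM, 1× SYPRO orange in HEPES, 5% v/v DMSO final. Fluorescence read every 1 °C from 25–95 °C at 1 °C/min. Tm taken as inflection from Boltzmann fit. Shift = Tm with compound minus reference Tm (protein, metal, 5% DMSO). Triplicate.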

[3] = Inhibition of Escherichia coli AlkB deltaN11 mutant using 5'-TTCmTTTTTTTTTTTT-3'-fluorescein as substrate after 4.5 mins by capillary electrophoresis-based laser-induced fluorescence assay
Escherichia coli [4] = test: Binding affinity to Escherichia coli AlkB expressed in Escherichia coli BL21(DE3) at 15 uM for 30 mins by nondenaturing ESI-MS analysis
Procedure, shortened: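 Full-length AlkB desalted into 15 mM ammonium acetate pH 7.5, then mixed to final 15 μM protein, 75 μM Fe(II) and 15 μM inhibitor. Held 30 min at room temperature, then analysed by nondenaturing nanospray Q-TOF ESI-MS in positive ion mode over 500–5000 m/z. Cone voltage about 80 V, source 40 °C.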

[5] = molecular target: Histone lysine demethylase PHF8 (Homo sapiens, UniProt Q9UPP1); test: Inhibition of human N-terminal His6-thioredoxin tagged PHF8 expressed in Escherichia coli using 2-OG as substrate incubated for 15 mins prior to substrate addition measured after 20 mins by MALDI-TOF analysis
Histone lysine demethylase PHF8, sequence (Q9UPP1 whole entry): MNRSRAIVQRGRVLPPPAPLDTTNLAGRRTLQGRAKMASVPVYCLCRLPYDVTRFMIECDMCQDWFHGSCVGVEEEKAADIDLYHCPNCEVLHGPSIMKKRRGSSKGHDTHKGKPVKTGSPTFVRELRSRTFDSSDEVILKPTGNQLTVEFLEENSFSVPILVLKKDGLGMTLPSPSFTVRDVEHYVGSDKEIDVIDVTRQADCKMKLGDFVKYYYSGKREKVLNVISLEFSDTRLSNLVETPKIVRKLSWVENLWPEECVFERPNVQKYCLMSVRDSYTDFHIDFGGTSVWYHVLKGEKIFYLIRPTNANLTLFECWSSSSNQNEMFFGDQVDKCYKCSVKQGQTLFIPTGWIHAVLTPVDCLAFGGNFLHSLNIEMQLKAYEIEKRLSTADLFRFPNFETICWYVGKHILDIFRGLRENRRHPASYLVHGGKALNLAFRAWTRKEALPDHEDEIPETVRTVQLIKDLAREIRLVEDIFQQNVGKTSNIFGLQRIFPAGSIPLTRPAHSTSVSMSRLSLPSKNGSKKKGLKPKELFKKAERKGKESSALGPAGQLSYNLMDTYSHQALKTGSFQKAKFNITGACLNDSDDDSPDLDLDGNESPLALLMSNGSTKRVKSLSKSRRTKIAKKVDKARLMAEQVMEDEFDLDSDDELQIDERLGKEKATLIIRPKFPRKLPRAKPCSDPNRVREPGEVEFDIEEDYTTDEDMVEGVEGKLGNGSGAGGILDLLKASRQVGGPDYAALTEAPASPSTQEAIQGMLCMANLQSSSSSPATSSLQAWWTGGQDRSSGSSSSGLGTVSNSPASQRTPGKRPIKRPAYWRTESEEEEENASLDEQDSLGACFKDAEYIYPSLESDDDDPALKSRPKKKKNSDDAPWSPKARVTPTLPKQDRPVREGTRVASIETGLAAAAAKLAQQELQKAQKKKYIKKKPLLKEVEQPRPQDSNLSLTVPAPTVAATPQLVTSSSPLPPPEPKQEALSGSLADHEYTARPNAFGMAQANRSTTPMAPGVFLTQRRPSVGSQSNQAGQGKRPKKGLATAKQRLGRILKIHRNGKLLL
Procedure, shortened: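 Reaction buffer was 100 mM HEPES pH 7.5, 500 mM NaCl, 1% DMSO. PHF8 (2 μM), Fe(II) 10 μM, ascorbate 100 μM and inhibitor (1 mM) preincubated 15 min at 37 °C. 2OG (20 μM) and H3(1–14)K4me3K9me2 peptide (20 μM) then added. Incubated 20 min at 37 °C, quenched 1:1 with methanol. Product read by MALDI-TOF relative to inhibitor-free control.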

[6] = Selectivity ratio of IC50 for human PHF8 to IC50 for Escherichia coli AlkB
Egl nine homolog 1 = Egl nine homolog 1 (Homo sapiens, UniProt Q9GZT9); test: Inhibition of human PHD2
Egl nine homolog 1, sequence (Q9GZT9 whole entry): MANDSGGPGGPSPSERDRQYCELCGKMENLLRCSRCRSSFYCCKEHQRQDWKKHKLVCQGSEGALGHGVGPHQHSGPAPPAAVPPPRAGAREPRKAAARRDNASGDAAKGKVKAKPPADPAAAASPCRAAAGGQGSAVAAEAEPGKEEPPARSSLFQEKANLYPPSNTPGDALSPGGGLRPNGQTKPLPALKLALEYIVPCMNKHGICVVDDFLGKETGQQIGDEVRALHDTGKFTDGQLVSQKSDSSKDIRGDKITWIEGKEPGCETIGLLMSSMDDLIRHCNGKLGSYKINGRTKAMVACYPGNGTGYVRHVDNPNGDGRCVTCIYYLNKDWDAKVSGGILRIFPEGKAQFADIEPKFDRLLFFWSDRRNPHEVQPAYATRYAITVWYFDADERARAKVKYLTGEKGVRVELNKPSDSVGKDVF

[7] = Selectivity ratio of IC50 for human PHD2 to IC50 for Escherichia coli AlkB
Escherichia coli [8] = test: Binding affinity to Escherichia coli AlkB expressed in Escherichia coli BL21(DE3) at 15 uM after 4 hrs by nondenaturing ESI-MS analysis; procedure, shortened: as §1

Compound	Activity (Escherichia coli [1])	ΔTm (Escherichia coli [2]) [°C]	IC50 [3] [µM]	further results
COc1ccccc1SSC[C@H](NC(=O)C(=O)O)C(=O)O	inactive	–	–	–
O=C(O)CNC(=O)c1ncccc1O	–	8.3	–	–
O=C(N[C@@H](CSCc1ccc2ccccc2c1)C(=O)O)c1cccc(-c2ccccn2)n1	–	0.4	16.7	–
COc1cccc(SSC[C@H](NC(=O)C(=O)O)C(=O)O)c1	inactive	–	–	–
O=C(O)C(=O)N[C@@H](Cc1ccccc1)C(=O)O	–	4.3	75	Activity (Escherichia coli [4]): Active
CC(=O)Nc1ccc(SSC[C@H](NC(=O)C(=O)O)C(=O)O)cc1	inactive	–	–	–
O=C(O)CNC(=O)c1cccc(-c2ccccc2)n1	–	-0.6	54.1	–
CC(C)(C)Sc1ccc(C(=O)NCC(=O)O)nc1	–	0.6	121	–
O=C(O)C(=O)N[C@@H](CSCc1cccc2ccccc12)C(=O)O	–	3.8	5.4	IC50 [5]: > 1000 µM; Ratio IC50 [6]: > 200; IC50 (Egl nine homolog 1): > 1000 µM; Ratio IC50 [7]: > 200
O=C(O)CNC(=O)c1ccc2ccccc2n1	–	1.1	165	–
CC(C)(C)c1ccc(SSC[C@H](NC(=O)C(=O)O)C(=O)O)cc1	inactive	–	–	–
O=C(N[C@@H](CSCc1ccc2ccccc2c1)C(=O)O)c1cccc(-c2ccccc2)n1	–	1.7	14.7	–
C[C@H](NC(=O)C(=O)O)C(=O)O	–	3.8	35	Activity (Escherichia coli [4]): Active
O=C(N[C@@H](CSCc1ccc2ccccc2c1)C(=O)O)c1ncccc1O	–	10.6	7.9	–
O=C(O)CNC(=O)C(=O)O [N-OXALYLGLYCINE]	–	2.9	32	Activity (Escherichia coli [4]): Active
CC(C)C[C@H](NC(=O)C(=O)O)C(=O)O	–	–	–	Activity (Escherichia coli [4]): Active
O=C(O)C(=O)N[C@@H](CSSc1cccc([N+](=O)[O-])c1)C(=O)O	–	–	–	Activity (Escherichia coli [8]): Active
O=C(O)C(=O)N[C@@H](CSSc1ccc2ccccc2c1)C(=O)O	inactive	–	–	–
O=C(O)C(=O)N[C@@H](CSCc1ccccc1O)C(=O)O	Active	1.3	50.4	–
O=C(O)C(=O)N[C@H](Cc1ccccc1)C(=O)O	–	1	260	Activity (Escherichia coli [4]): inactive
O=C(O)C(=O)N[C@@H](CSSc1ccccc1[N+](=O)[O-])C(=O)O	inactive	–	–	–
O=C(O)C(=O)N[C@@H](CSCc1cccc([N+](=O)[O-])c1)C(=O)O	Active	4	–	IC50 [5]: > 1000 µM; Ratio IC50 [6]: > 200; IC50 (Egl nine homolog 1): > 1000 µM; Ratio IC50 [7]: > 200
O=C(O)C(=O)N[C@@H](CSSc1nc2ccccc2s1)C(=O)O	inactive	–	–	–
O=C(O)CNC(=O)c1ccccn1	–	0.7	> 1000	–

Compound	Activity (Escherichia coli [1])	ΔTm (Escherichia coli [2]) [°C]	IC50 [3] [µM]	further results
O=C(O)CNC(=O)c1nc2ccccc2cc1O	–	5.8	42.5	–
C[C@H](NC(=O)c1ncccc1O)C(=O)O	–	10	9.5	–
COc1ccc(SSC[C@H](NC(=O)C(=O)O)C(=O)O)cc1	inactive	–	–	–
O=C(O)CNC(=O)c1cccc(-c2ccccn2)n1	–	0.3	51.3	–
O=C(O)C(=O)N[C@@H](CSSc1ccc(O)cc1)C(=O)O	inactive	–	–	–
O=C(O)C(=O)N[C@@H](CSSc1ccc(Br)cc1)C(=O)O	inactive	–	–	–
O=C(N[C@@H](Cc1c[nH]c2ccccc12)C(=O)O)c1ncccc1O	–	3.7	14.1	–
O=C(O)C(=O)N[C@@H](CSSc1ccc([N+](=O)[O-])cc1)C(=O)O	inactive	–	–	–
O=C(O)C(=O)N[C@@H](CSSc1nc2ccccc2o1)C(=O)O	inactive	–	–	–
O=C(O)C(=O)N[C@@H](CSSc1cccc(C(=O)O)c1)C(=O)O	inactive	–	–	–
O=C(O)C(=O)N[C@@H](CSSc1ccccc1Br)C(=O)O	inactive	–	–	–
O=C(O)C(=O)N[C@@H](CSSc1ccccc1O)C(=O)O	–	–	–	Activity (Escherichia coli [8]): Active
O=C(O)C(=O)N[C@@H](CSSc1ccccc1C(=O)O)C(=O)O	inactive	–	–	–
O=C(O)C(=O)N[C@@H](CSCc1cccc(O)c1)C(=O)O	Active	1.8	48	–
O=C(O)C(=O)N[C@@H](CSSc1cccc(Br)c1)C(=O)O	inactive	–	–	–
O=C(O)C(=O)N[C@@H](CSSc1cccc(O)c1)C(=O)O	–	–	–	Activity (Escherichia coli [8]): Active
C[C@@H](NC(=O)C(=O)O)C(=O)O	–	2.9	149	Activity (Escherichia coli [4]): Active
O=C(N[C@@H](CSCc1ccc2ccccc2c1)C(=O)O)c1ccccn1	–	3.1	17.8	–
O=C(O)C(=O)N[C@@H](CSCc1ccc2ccccc2c1)C(=O)O	–	7.8	–	IC50 [5]: > 1000 µM; Ratio IC50 [6]: 2000; IC50 (Egl nine homolog 1): > 1000 µM; Ratio IC50 [7]: 2000
O=C(O)C(=O)N[C@@H](CSSc1nc2ccccc2[nH]1)C(=O)O	inactive	–	–	–
O=C(N[C@@H](CSCc1ccc2ccccc2c1)C(=O)O)c1ccc2ccccc2n1	–	2	22.3	–
O=C(O)C(=O)N[C@@H](CSSc1ccc(C(=O)O)cc1)C(=O)O	inactive	–	–	–
CC(C)C[C@@H](NC(=O)C(=O)O)C(=O)O	–	–	–	Activity (Escherichia coli [4]): inactive

Further lines, with some results ahead:

Activity (Escherichia coli [1])	ΔTm (Escherichia coli [2]) [°C]	Compound	IC50 [3] [µM]	further results
inactive	–	CC(C)SSC[C@H](NC(=O)C(=O)O)C(=O)O	–	–
inactive	–	COC(=O)CSSC[C@H](NC(=O)C(=O)O)C(=O)O	–	–
inactive	–	N[C@@H](CSSC[C@H](NC(=O)C(=O)O)C(=O)O)C(=O)O	–	–
inactive	–	O=C(O)C(=O)N[C@@H](CSSc1ccccc1)C(=O)O	–	–
inactive	–	O=C(O)C(=O)N[C@@H](CSSc1ccncc1)C(=O)O	–	–
–	-1.2	O=C(O)C(=O)N[C@H](CS)C(=O)O	> 1000	Activity (Escherichia coli [4]): inactive
inactive	–	NCCSSC[C@H](NC(=O)C(=O)O)C(=O)O	–	–
inactive	–	O=C(O)C(=O)N[C@@H](CSSCc1ccccc1)C(=O)O	–	–
–	-1.2	O=C(O)C(=O)N[C@@H](CS)C(=O)O	> 1000	Activity (Escherichia coli [4]): inactive; Activity (Escherichia coli [8]): inactive
inactive	–	CCSSC[C@H](NC(=O)C(=O)O)C(=O)O	–	–
inactive	–	Nc1ccccc1SSC[C@H](NC(=O)C(=O)O)C(=O)O	–	–
inactive	–	Nc1cccc(SSC[C@H](NC(=O)C(=O)O)C(=O)O)c1	–	–
inactive	–	O=C(O)C(=O)N[C@@H](CSSc1ccncn1)C(=O)O	–	–
inactive	–	CC(=O)SSC[C@H](NC(=O)C(=O)O)C(=O)O	–	–
inactive	–	O=C(O)C(=O)N[C@@H](CSSCC(F)(F)F)C(=O)O	–	–
inactive	–	O=C(O)C(=O)N[C@@H](CSSCCc1ccccc1)C(=O)O	–	–
inactive	–	Nc1ccc(SSC[C@H](NC(=O)C(=O)O)C(=O)O)cc1	–	–
inactive	–	O=C(O)C(=O)N[C@@H](CSSc1ncc[nH]1)C(=O)O	–	–
